We go through 16 molecules from ChEMBL document CHEMBL1133501, “Conformationally constrained anesthetic steroids that modulate GABA(A) receptors” (J Med Chem, 2000).

Each structure is given as a SMILES string.

In test [1] the target is GABA-A receptor; anion channel. Nature of the test: Inhibition of binding of tert-butyl bicyclophosphorothionate ([35 S]TBPS) at Gamma-aminobutyric acid A receptor from rat whole brain membranes. The test is classed as cell membranes, Membrane.
Another test concerns Mus musculus. Nature of the test: Hypnotic dose required to cause a loss of righting reflex for a minimum period of 30 s in 50 percent of treated mice after intravenous administration. Type of test: functional. An outline of the steps:
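Mice given steroid intravenously. The endpoint was loss of righting reflex lasting at least 30 s. The dose producing this in 50% of treated mice (HD50) was derived by probit analysis and expressed in µmol·kg-1.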

As usually defined, the IC50 is the concentration that gives 50% inhibition. A higher IC50 goes with weaker potency. Take `C[C@]12CC[C@@H](O)C[C@@H]1CC[C@@H]1[C@@H]2CC[C@@]2(C)[C@H]1CC[C@@]21CCO1`: the IC50 in test [1] was 232 nM. In addition, in the test with Mus musculus, the HD50 was 62.8 µM/kg. On the same counts, the results for `C[C@]12CC[C@@H](O)C[C@@H]1CC[C@@H]1[C@@H]2CC[C@]2(C)[C@@H](C(=O)CO)CC[C@@H]12` are 192 nM and 18.5 µM/kg. On the same counts, the results for `C[C@]12CC[C@@H](O)C[C@H]1CC[C@@H]1[C@@H]2CC[C@@]2(C)[C@H]1C[C@@H]1O[C@@H]12` are 159 nM and 38 µM/kg. In the case of `CC(=O)[C@H]1CC[C@H]2[C@@H]3CC[C@H]4C[C@H](O)CC[C@]4(C)[C@H]3CC[C@]12C` [BREXANOLONE], the IC50 in test [1] amounted to 155 nM. In the test with Mus musculus, this molecule gave an HD50 of 10 µM/kg. In turn, `C[C@]12CC[C@@H](O)C[C@@H]1CC[C@@H]1[C@@H]2CC[C@@]2(C)[C@H]1C[C@@H]1O[C@@H]12` displayed a half-inhibitory concentration (IC50) in test [1] of 255 nM. The HD50 with Mus musculus amounted to 17.3 µM/kg.

In turn, `C[C@]12CC[C@@H](O)C[C@@H]1CC[C@@H]1[C@@H]2CC[C@@]2(C)[C@H](C#N)CC[C@@H]12` registered an IC50 in test [1] of 1240 nM. The molecule also showed an HD50 in the test on Mus musculus of 114.9 µM/kg.

Turning to `CO[C@H]1CC[C@H]2[C@@H]3CC[C@H]4C[C@H](O)CC[C@]4(C)[C@H]3CC[C@]12C`, the 50% inhibitory concentration (IC50) in test [1] amounted to 210 nM. The HD50 with Mus musculus stood at 23.1 µM/kg.

Turning to `C[C@]12CC[C@@H](O)C[C@@H]1CC[C@@H]1[C@@H]2CC[C@@]2(C)[C@H]1CC[C@@]21CO1`, the IC50 in test [1] is 55 nM. The HD50 in the test with Mus musculus is 19.8 µM/kg. On the same counts, the results for `C[C@]12CC[C@@H](O)C[C@@H]1CC[C@@H]1[C@@H]2CC[C@]2(C)C(=O)CC[C@@H]12` [ANDROSTERONE] are 1370 nM and 68.9 µM/kg. In turn, `C[C@]12CC[C@@H](O)C[C@H]1CC[C@@H]1[C@@H]2CC[C@@]2(C)[C@H]1CC[C@@]21CO1` displayed a half-inhibitory concentration (IC50) in test [1] of 221 nM. Further, in the test on Mus musculus, the HD50 came to 22.6 µM/kg.

`C[C@]12CC[C@@H](O)C[C@@H]1CC[C@@H]1[C@@H]2CC[C@]2(C)[C@@H](O)CC[C@@H]12` [ANDROSTANDIOL]: in test [1], the IC50 was 1870 nM. In addition, the HD50 in the test on Mus musculus was 239.4 µM/kg. With `C[C@]12CC[C@H]3[C@@H](CC[C@H]4CC(O)CC[C@@]43C)[C@@H]1CC(=O)C2` (stereo not given in full), in the test with Mus musculus, the HD50 was found to be 134.7 µM/kg. Still for that read-out and setting: the result for `CC(=O)[C@H]1CC[C@H]2[C@@H]3CC[C@H]4C[C@H](O)CC[C@]4(C)[C@H]3C(=O)C[C@]12C` [ALFAXALONE] reads 6.3 µM/kg. Turning to `C[C@]12CC[C@@H](O)C[C@@H]1CC[C@@H]1[C@@H]2CC[C@@]2(C)[C@H]1C[C@@H]1CO[C@@H]12`, in test [1], the IC50 came to 2530 nM. Further, the HD50 in the test with Mus musculus came to 146.9 µM/kg. Take `C[C@]12CC[C@@H](O)C[C@@H]1CC[C@@H]1[C@@H]2CC[C@]2(C)[C@@H]3O[C@@H]3C[C@@H]12`: the IC50 in test [1] turned out to be 5350 nM. This molecule also displayed an HD50 in the test on Mus musculus of 68.4 µM/kg.

On to `CC(=O)[C@H]1CC[C@H]2[C@@H]3CC[C@@H]4C[C@H](O)CC[C@]4(C)[C@H]3CC[C@]12C` [ELTANOLONE], for which the IC50 in test [1] came out at 145 nM. Besides, the HD50 in the test with Mus musculus is 9.5 µM/kg.
